According to ChEMBL document CHEMBL4346727, “Synthesis and pharmacological evaluation of novel N-Mannich bases derived from 5,5-diphenyl and 5,5-di(propan-2-yl)imidazolidine-2,4-dione core” (Bioorg Med Chem Lett, 2019):
Active and inactive are the calls of the source. Unless noted, no cut-off for these calls is given here.

Experiments:
[1] = test system: Mus musculus; assay: Anticonvulsant activity in ip dosed CD1 mouse assessed as protection against subcutaneous pentylenetetrazole-induced seizures and measured after 4 hrs; assay type: functional; conditions: CD1, 4 h, read-out: MED
Procedure, shortened: (§1)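 Mice were screened after intraperitoneal doses of 30, 100 and 300 mg/kg in the maximal electroshock and subcutaneous pentylenetetrazole tests, examined at 0.5 and 4 h. The value recorded is the minimum dose showing activity. No activity up to 300 mg/kg is scored as absent.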

[2] = test system: Mus musculus; assay: Anticonvulsant activity in ip dosed CD1 mouse assessed as time to peak effect on protection against subcutaneous pentylenetetrazole-induced seizures; assay type: functional
Procedure, shortened: (§2)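 Median effective doses were quantified in the maximal electroshock, subcutaneous pentylenetetrazole and 6 Hz tests after intraperitoneal dosing in mice or oral dosing in rats, at the time of peak effect. ED50 values are reported with ranges in parentheses.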

[3] = test system: Mus musculus; assay: Anticonvulsant activity in CD1 mouse assessed as protection against 50 mA current-induced seizure at 300 mg/kg, ip and measured after 0.5 hrs by maximal electroshock seizure test; assay type: functional, organism-based; procedure, shortened: as §1
[4] = Neurotoxicity in ip dosed CD1 mouse and measured after 0.5 hrs by rotarod test; assay type: toxicity, organism-based; conditions: in vivo
Procedure, shortened: (§3)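 Mice dosed intraperitoneally at 30, 100 and 300 mg/kg, then tested on the rotarod at 0.5 h and 4 h. The value recorded is the minimum dose at which neurotoxicity appeared. A dash means no neurotoxicity at the top dose of 300 mg/kg.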

[5] = test system: Mus musculus; assay: Anticonvulsant activity in ip dosed CD1 mouse assessed as protection against subcutaneous pentylenetetrazole-induced seizures; assay type: functional; procedure, shortened: as §2
[6] = Protection index, ratio of TD50 for neurotoxicity in ip dosed CD1 mouse by rotarod test to ED50 for anticonvulsant activity in ip dosed CD1 mouse model of subcutaneous PTZ-induced seizures; assay type: toxicity, organism-based; conditions: in vivo, read-out: Ratio TD50/ED50
[7] = test system: Mus musculus; assay: Potency index, ratio of phenytoin ED50 to compound ED50 for anticonvulsant activity protection against subcutaneous pentylenetetrazole-induced seizures in ip dosed CD1 mouse; assay type: functional
[8] = test system: Mus musculus; assay: Anticonvulsant activity in CD1 mouse assessed as protection against 50 mA current-induced seizure at 300 mg/kg, ip and measured after 4 hrs by maximal electroshock seizure test; assay type: functional, organism-based; procedure, shortened: as §1
[9] = test system: Mus musculus; assay: Anticonvulsant activity in ip dosed CD1 mouse assessed as time to peak effect on protection against 50 mA current-induced seizures; assay type: functional; procedure, shortened: as §2
[10] = test system: Mus musculus; assay: Anticonvulsant activity in ip dosed CD1 mouse assessed as time to peak effect on protection against 32 mA current-induced seizure by 6 Hz psychomotor seizure test; assay type: functional; procedure, shortened: as §2
[11] = Neurotoxicity in ip dosed CD1 mouse model by rotarod test; assay type: toxicity, organism-based; conditions: in vivo
[12] = Neurotoxicity in CD1 mouse at 300 mg/kg, ip and measured after 4 hrs hrs by rotarod test; assay type: toxicity, organism-based; conditions: in vivo; procedure, shortened: as §3
[13] = test system: Mus musculus; assay: Anticonvulsant activity in CD1 mouse assessed as protection against subcutaneous pentylenetetrazole-induced seizures at 300 mg/kg, ip and measured after 0.5 hrs; assay type: functional, organism-based; procedure, shortened: as §1
[14] = Neurotoxicity in ip dosed CD1 mouse assessed as time to peak effect by rotarod test; assay type: toxicity, organism-based; conditions: in vivo
[15] = test system: Rattus norvegicus; assay: Anticonvulsant activity in po dosed Sprague-Dawley rat assessed as time to peak effect on protection against 32 mA current-induced seizure by 6 Hz psychomotor seizure test; assay type: functional
[16] = test system: Mus musculus; assay: Anticonvulsant activity in CD1 mouse assessed as protection against subcutaneous pentylenetetrazole-induced seizures at 300 mg/kg, ip and measured after 4 hrs; assay type: functional, organism-based; procedure, shortened: as §1
[17] = test system: Rattus norvegicus; assay: Anticonvulsant activity in po dosed Sprague-Dawley rat assessed as time to peak effect on protection against subcutaneous pentylenetetrazole-induced seizures; assay type: functional
[18] = Neurotoxicity in po dosed Sprague-Dawley rat model by rotarod test; assay type: toxicity, organism-based; conditions: in vivo
Procedure, shortened: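 Rats dosed orally; neurotoxicity scored on the rotarod. Screening used a fixed 30 mg/kg, with animals checked at 0.25, 0.5, 1, 2, 4 and 6 h; the reading is the number of four rats showing neurotoxicity. In quantitative runs, a median toxic dose (TD50, mg/kg) was determined after oral dosing at the time of peak effect.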

[19] = test system: Mus musculus; assay: Anticonvulsant activity in ip dosed CD1 mouse assessed as protection against 50 mA current-induced seizure and measured after 0.5 hrs by maximal electroshock seizure test; assay type: functional; conditions: read-out: MED; procedure, shortened: as §1
[20] = Protection index, ratio of TD50 for neurotoxicity in po dosed Sprague-Dawley rat by rotarod test to ED50 for anticonvulsant activity in po dosed Sprague-Dawley rat by maximal electroshock seizure test; assay type: toxicity, organism-based; conditions: in vivo, read-out: Ratio TD50/ED50
[21] = Protection index, ratio of TD50 for neurotoxicity in ip dosed CD1 mouse by rotarod test to ED50 for anticonvulsant activity in ip dosed CD1 mouse by maximal electroshock seizure test; assay type: toxicity, organism-based; conditions: in vivo, read-out: Ratio TD50/ED50
[22] = Neurotoxicity in ip dosed CD1 mouse and measured after 4 hrs by rotarod test; assay type: toxicity, organism-based; conditions: in vivo; procedure, shortened: as §3
[23] = test system: Mus musculus; assay: Anticonvulsant activity in ip dosed CD1 mouse assessed as protection against 50 mA current-induced seizure and measured after 4 hrs by maximal electroshock seizure test; assay type: functional; conditions: read-out: MED; procedure, shortened: as §1
[24] = test system: Mus musculus; assay: Anticonvulsant activity in ip dosed CD1 mouse assessed as protection against 32 mA current-induced seizure by 6 Hz psychomotor seizure test; assay type: functional; procedure, shortened: as §2
[25] = test system: Rattus norvegicus; assay: Anticonvulsant activity in po dosed Sprague-Dawley rat assessed as time to peak effect on protection against 150 mA current-induced seizures; assay type: functional; procedure, shortened: as §2
[26] = Neurotoxicity in po dosed Sprague-Dawley rat assessed as time to peak effect by rotarod test; assay type: toxicity, organism-based; conditions: in vivo
[27] = test system: Rattus norvegicus; assay: Anticonvulsant activity in po dosed Sprague-Dawley rat assessed as protection against subcutaneous pentylenetetrazole-induced seizures; assay type: functional
[28] = Neurotoxicity in CD1 mouse at 300 mg/kg, ip and measured after 0.5 hrs by rotarod test; assay type: toxicity, organism-based; conditions: in vivo; procedure, shortened: as §3
[29] = Neurotoxicity in Sprague-Dawley rat at 30 mg/kg, po measured after 30 mins by rotarod test; assay type: toxicity, organism-based; conditions: in vivo, 0.5 h
Procedure, shortened: (§4)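 Rats given one oral dose of 30 mg/kg and tested on the rotarod at 0.25, 0.5, 1, 2, 4 and 6 h.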

[30] = test system: Mus musculus; assay: Anticonvulsant activity in CD1 mouse assessed as protection against 32 mA current-induced seizure at 50 mg/kg, ip measured after 4 hrs by 6 Hz psychomotor seizure test
[31] = Neurotoxicity in CD1 mouse at 50 mg/kg, ip measured after 2 hrs by rotarod test; conditions: in vivo
[32] = Neurotoxicity in CD1 mouse at 50 mg/kg, ip measured after 1 hr by rotarod test; conditions: in vivo
[33] = Neurotoxicity in Sprague-Dawley rat at 30 mg/kg, po measured after 1 hr by rotarod test; assay type: toxicity, organism-based; conditions: in vivo; procedure, shortened: as §4
[34] = test system: Rattus norvegicus; assay: Anticonvulsant activity in Sprague-Dawley rat assessed as protection against 150 mA current-induced seizure at 30 mg/kg, po measured after 4 hrs by maximal electroshock seizure test; assay type: functional, organism-based
Procedure, shortened: (§5)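 Rats received 30 mg/kg orally and were given maximal electroshock at 0.25, 0.5, 1, 2, 4 and 6 h. Read-out is the number of rats protected out of four.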

[35] = Neurotoxicity in Sprague-Dawley rat at 30 mg/kg, po measured after 15 mins by rotarod test; assay type: toxicity, organism-based; conditions: in vivo, 0.25 h; procedure, shortened: as §4
[36] = Neurotoxicity in CD1 mouse at 50 mg/kg, ip measured after 30 mins by rotarod test; conditions: in vivo, 0.5 h
[37] = Neurotoxicity in Sprague-Dawley rat at 30 mg/kg, po measured after 2 hr by rotarod test; assay type: toxicity, organism-based; conditions: in vivo; procedure, shortened: as §4
[38] = Neurotoxicity in Sprague-Dawley rat at 30 mg/kg, po measured after 4 hr by rotarod test; assay type: toxicity, organism-based; conditions: in vivo; procedure, shortened: as §4
[39] = test system: Rattus norvegicus; assay: Anticonvulsant activity in Sprague-Dawley rat assessed as protection against 150 mA current-induced seizure at 30 mg/kg, po measured after 15 mins by maximal electroshock seizure test; assay type: functional, organism-based; procedure, shortened: as §5
[40] = test system: Rattus norvegicus; assay: Anticonvulsant activity in Sprague-Dawley rat assessed as protection against 150 mA current-induced seizure at 30 mg/kg, po measured after 30 mins by maximal electroshock seizure test; assay type: functional, organism-based; procedure, shortened: as §5
[41] = Neurotoxicity in CD1 mouse at 50 mg/kg, ip measured after 4 hrs by rotarod test; conditions: in vivo
[42] = Neurotoxicity in CD1 mouse at 50 mg/kg, ip measured after 15 mins by rotarod test; conditions: in vivo, 0.25 h
[43] = Neurotoxicity in Sprague-Dawley rat at 30 mg/kg, po measured after 6 hrs hr by rotarod test; assay type: toxicity, organism-based; conditions: in vivo; procedure, shortened: as §4
[44] = test system: Rattus norvegicus; assay: Anticonvulsant activity in Sprague-Dawley rat assessed as protection against 150 mA current-induced seizure at 30 mg/kg, po measured after 2 hrs by maximal electroshock seizure test; assay type: functional, organism-based; procedure, shortened: as §5
[45] = test system: Rattus norvegicus; assay: Anticonvulsant activity in Sprague-Dawley rat assessed as protection against 150 mA current-induced seizure at 30 mg/kg, po measured after 1 hr by maximal electroshock seizure test; assay type: functional, organism-based; procedure, shortened: as §5

SMILES	Time [2] [h]	Activity [3]	minimal neurotoxic dose [4] [mg/kg]	ED50 [5] [mg/kg]	Time [9] [h]	Time [10] [h]	Activity [12]	MED [13]	Time [14] [h]	Activity [16]	minimal effective dose [19] [mg/kg]	minimal effective dose [23] [mg/kg]	Activity [28]	Activity [29]	Activity [33]	Activity [34]	Activity [35]	Activity [37]	Activity [38]	Activity [39]	other results
CC(C)C1(C(C)C)NC(=O)N(CN2CCN(CCc3ccccc3)CC2)C1=O	4	inactive	300	89.4	4	4	Non-Toxic	inactive	4												minimal effective dose [1]: 100 mg/kg; selectivity ratio [6]: > 2.23; Ratio ED50 [7]: 5.5; Activity [8]: inactive; TD50 [11]: > 200 mg/kg
O=C1NC(=O)C(c2ccccc2)(c2ccccc2)N1 [PHENYTOIN]	1		100	> 500	1	1		inactive	1	inactive	30	30									Time [15]: 1 h; Time [17]: 1 h; TD50 [18]: > 1000 mg/kg; selectivity ratio [20]: > 35.6; selectivity ratio [21]: 7.27; MTC [22]: 100 mg/kg; ED50 [24]: > 60 mg/kg; Time [25]: 1 h; Time [26]: 1 h; ED50 [27]: > 500 mg/kg
O=C1NC(c2ccccc2)(c2ccccc2)C(=O)N1CN1CCN(CCc2ccccc2)CC1							Non-Toxic	inactive		inactive	100	30	Non-Toxic	Non-Toxic	Non-Toxic	inactive	Non-Toxic	Non-Toxic	Non-Toxic	inactive	Activity [30]: Active; Activity [31]: Non-Toxic; Activity [32]: Non-Toxic; Activity [36]: Non-Toxic; Activity [40]: Active; Activity [41]: Non-Toxic; Activity [42]: Non-Toxic
CC(C)C1(C(C)C)NC(=O)N(CN2CCN(c3ccccc3)CC2)C1=O		inactive					Non-Toxic	inactive		inactive		300	Non-Toxic	Non-Toxic	Non-Toxic	inactive	Non-Toxic	Non-Toxic	Non-Toxic	inactive	Activity [43]: Non-Toxic; Activity [44]: inactive; Activity [45]: inactive; Activity [40]: inactive
